# Screens as filed in PubChem BioAssay.
# S1P1 ag-PAM: agonists and agonism potentiators of human S1P1 receptor. P21453. 56,000 compounds, 0.57% hits. activation, % at 9.5 µM. S1P1 CRE-bla cells, forskolin, beta-lactamase FRET, potentiator mode; S1P1 agonist co-added at EC20, 2 nM; 100% = saturating reference agonist, 0% = basal;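 active = activation above a cutoff set at the mean activation of all tested compounds plus 3 SD, cut at about 54% in these data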;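 also: forskolin at 4 µM as EC80 and the EC20 agonist is SEW2871; 100% = SEW2871 at its EC100 plus forskolin at EC80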
# S1P3 agonist: activates the human S1P3 receptor; S1P3 NFAT-BLA reporter cells, agonism, FRET ratio; relative to 1 µM S1P, basal subtracted; 60,000 compounds, 0.1% hits; activation, % at 4.5 µM;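 active = activation above the screen-wide mean plus 3 SD, cut at about 4.5% in these data, passing the limit was not always enough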
# Target sequence (Q99500 whole entry, looked up): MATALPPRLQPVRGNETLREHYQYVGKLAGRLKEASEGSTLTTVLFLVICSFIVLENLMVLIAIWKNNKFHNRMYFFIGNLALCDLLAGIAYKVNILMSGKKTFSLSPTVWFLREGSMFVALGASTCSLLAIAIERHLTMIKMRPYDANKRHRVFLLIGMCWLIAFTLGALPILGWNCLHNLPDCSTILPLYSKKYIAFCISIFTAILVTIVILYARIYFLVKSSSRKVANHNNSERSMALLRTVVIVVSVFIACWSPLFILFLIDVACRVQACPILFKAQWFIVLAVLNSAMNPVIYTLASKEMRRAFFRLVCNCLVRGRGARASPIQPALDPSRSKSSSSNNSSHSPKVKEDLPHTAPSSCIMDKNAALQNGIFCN
#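 Measure – % activation relative to 1 µM S1P (100%), per plate · System – stable CHO line with human S1P3, Gα16, NFAT-BLA reporter · Timing – cells plated overnight, compound 4 h 37 °C, substrate 2 h RT · Technique – fluorescent BLA substrate, ex 405 nm, em 460/535 nm ratio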
# Spn DPM-DC inh: blocks S. pneumoniae diphosphomevalonate decarboxylase. calls only at 10 µM. 65,000 compounds, 0.49% hits. purified DPM-DC, PK/LDH coupled NADH fluorescence;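 active = the 320 compounds with the highest percent inhibition in the single-dose primary screen, excluding strongly autofluorescent ones, cut at about 32% in these data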;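 also: kinetic rate of NADH fluorescence loss reporting ADP formed by the decarboxylase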
# PMK inhibit: S. pneumoniae PMK inhibition; purified PMK, PK/LDH-coupled NADH absorbance 340 nm; inhibition, % at 10 µM; 65,000 compounds, 0.49% hits; AID 539;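 active = top-ranked compounds by inhibition in the single 10 µM screen, taking a fixed number of the strongest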;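 also: 0% = full reaction with DMSO carrier and 100% = background rate without enzyme reaction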
# Hsp90 inh: displaces geldanamycin probe from tumor Hsp90; P07900; NCI-N417 lysate Hsp90, Cy3B-geldanamycin FP displacement; inhibition, % at 30 µM; 64,000 compounds, 0.35% hits;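 active = inhibition above 50%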;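 also: 0% = tracer plus lysate wells and 100% = tracer alone without lysate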
# Spn MK inh: blocks S. pneumoniae mevalonate kinase; inhibition, % at 10 µM; purified MK, PK/LDH-coupled NADH absorbance 340 nm; 65,000 compounds, 0.48% hits; AID 555;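 active = ranked among the strongest by inhibition in the single 10 µM screen, a fixed top-ranked set picked for dose follow-up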
# * marks the source's active call; other numbers are inactive results; i = inactive; / = not tested or not shown; + = active, no number. Rows were chosen to be rich in hits. Some 2.2% of all compounds tested hit in one or more screens of this group.
SMILES,S1P1 ag-PAM,S1P3 agonist,Spn DPM-DC inh,PMK inhibit,Hsp90 inh,Spn MK inh
NC(=O)CSc1nnc(-c2ccc(S(=O)(=O)N3CCOCC3)cc2)n1CC1CCCO1 (stereo not drawn),-2,-1,i,14,1,12
CCCN(CC(=O)c1cc(C)n(C)c1C)S(=O)(=O)c1cccc(C(F)(F)F)c1,24,-1,+,8,-1,6
COC(=O)c1c(C)cc(C)n2c1nc1ccccc12,-11,0,/,20,1,12
CCOc1ccccc1OCCCCN1CCCC1,/,-1,i,0,-1,50*
O=C(O)CCC(=O)Nc1nnc(C(F)(F)F)s1,7,-2,i,6,4,2
OCCNc1ncnc2c1ncn2Cc1ccccc1,-13,0,i,12,0,14
Cc1nc2c3c(-c4ccccc4)nc(N4CCOCC4)nc3nn2c(C)c1CCC(=O)O,-32,0,i,11,-3,0
CCOC(=O)C1CCN(Cc2ccc(C(=O)OC)cc2)CC1,/,-1,i,8,3,60*
CCCCN(C)CCn1c(=S)[nH]c2ccc(N3CCOCC3)cc2c1=O,/,/,i,11,3,8
COc1ccc(-n2c(=O)c3c4c(sc3n(CC(=O)NCc3ccco3)c2=O)CCC4)c(OC)c1,/,/,i,3,/,63*
O=C(O)C1=C(C(=O)Nc2ccc(F)c(Cl)c2)CCCC1,-2,0,i,25*,3,0
Cn1c(SCc2ccc3c(c2)OCO3)nnc1-c1ccccc1,-18,0,i,16,-2,4
COc1ccccc1N1CCN(Cc2ccsc2)CC1,-8,0,i,0,-3,42*
CCOC(=O)C1CCCN(C/C(O)=C(\C#N)c2nc(-c3ccccc3)cs2)C1 (stereo not drawn),6,0,i,16,-5,0
COc1cc(NS(=O)(=O)CC(C)C)c2ncccc2c1,/,/,/,/,1,/
Cc1nc2sc(C(c3ccccc3)N3CCN(c4ccccc4F)CC3)c(O)n2n1 (stereo not drawn),18,-2,i,17,5,6
COc1ccc2nc(NC(=O)C3CCCN(S(=O)(=O)c4cccc5nonc45)C3)sc2c1 (stereo not drawn),/,/,i,15,2,70*
Fc1ccc(N2CCN(C(c3cccs3)c3nnnn3C3CCCC3)CC2)cc1 (stereo not drawn),-1,0,i,17,-1,14
COc1ccc(OC)c(CN2CCN(c3ccccc3OC)CC2)c1,-3,-1,i,13,-4,51*
CCC(C)(C)NCCCCCNc1cc(OC)cc2cccnc12,/,/,/,/,0,/
Cc1ccc(C)c(OCCCN2CCCC2)c1,5,-1,i,9,-4,3
CCN(CC)CCOC(=O)c1ccc(N=CC2=C(O)CC(C)(C)CC2=O)cc1,-31,0,+,6,-1,3
Cc1nc2sc3c(c2c2nc(-c4ccco4)nn12)CC(C)(C)OC3,-8,0,i,8,0,5
Cc1cc(C)c2c(=O)n(CC(=O)NCCCN3CCN(c4ccccc4F)CC3)sc2n1,-32,0,+,8,-8,27
Cc1ccc(C)c(/C(O)=C2\C(=O)C(=O)N(CCCN(C)C)C2c2cccnc2)c1 (stereo not drawn),/,/,i,17,-5,3
SMILES,S1P1 ag-PAM,S1P3 agonist,Spn DPM-DC inh,PMK inhibit,Hsp90 inh,Spn MK inh
CCOC(=O)Cn1c(CN(Cc2ccccc2)Cc2ccccc2)nc2c1c(=O)n(C)c(=O)n2C,-23,0,i,9,0,6
COC(=O)CNc1nc(-c2cccnc2)nc2ccccc12,-10,0,i,0,-9,0
O=C(O)c1ccccc1C1=Nc2ccc(O)cc2Oc2cc(O)ccc21,-16,-1,i,8,61*,9
c1ccc(COc2cccc(CN3CCN(c4ccccn4)CC3)c2)cc1,-8,-1,i,2,0,2
O=c1c2ccccc2nc2n1CCC2,7,0,i,23,-3,86*
O=C(CN1CCCC1)N1CCCc2c1c(=O)oc1ccc(OCc3ccccc3)cc21,5,-1,+,4,2,0
COc1ccc(S(=O)(=O)N2CCN(C(=O)CCC3CCCC3)CC2)cc1,/,-1,i,6,-4,7
COc1ccc2c(c1)c(C(=O)CNc1nc(C)cs1)c(C)n2C,-16,-1,i,27*,-5,0
COc1c(Br)cc2c(C)c(C(=O)O)oc2c1Br,-7,0,i,0,0,43*
O=C(Nc1cccc2cccnc12)c1sc2cc(Cl)ccc2c1Cl,/,/,/,/,-2,/
O=C(CCCC1=NS(=O)(=O)c2ccccc2N1)N1CCN(c2ccc(Cl)cc2)CC1,18,0,i,1,2,4
Cc1ccc(-c2nnn(CC(=O)N(CC(=O)NCC3CCCO3)c3ccc(F)c(Cl)c3)n2)o1 (stereo not drawn),-13,0,i,44*,1,0
CC1(C)Cc2c(sc3c4nnnn4c4nnnn4c23)CO1,0,-3,i,12,-2,3
COCCn1c(C)c(C(=O)O)sc1=S,2,0,i,5,0,0
Cc1cc(SCC(N)=O)nc(SCC(=O)c2ccccc2)n1,3,-2,i,5,91*,0
Cc1cc(C)n(-c2nc(NCC3CCCO3)c3c4c(sc3n2)COC(C)(C)C4)n1 (stereo not drawn),-74,3,/,9,-6,7
Cn1nc(CC(=O)N2CCN(c3ccccc3)CC2)c2ccccc2c1=O,2,0,i,0,-2,0
CC(C)CC(=O)Nc1ccc(F)c(Cl)c1,4,-1,i,1,-3,3
COCCn1c(SCC(=O)c2ccc(F)cc2)nnc1C(C)C,-7,0,i,5,-2,7
c1ccc2c(c1)CCOC2CNCCCN1CCCCC1 (stereo not drawn),6,-3,i,11,-9,0
Cc1ccc(C)c(N(CC(=O)NC2CCCC2)C(=O)CCCC(=O)Nc2ccccn2)c1,-1,0,i,48*,1,0
COc1ccccc1CNC(=O)C1CCN(S(=O)(=O)N2CC(C)CC(C)C2)CC1 (stereo not drawn),30,-1,i,25*,-2,5
COc1ccc(/C=N/n2cnnc2SCc2ccccc2)cc1,-13,-1,i,3,-3,5
Cc1cc(C)c2c(=O)n(CC(=O)N3CCC(Cc4ccccc4)CC3)sc2n1,-19,-1,+,7,-2,19
Cc1cc(C)n2nc(SCc3cc(=O)n4c(C)cccc4n3)nc2n1,/,/,i,28*,-4,0
Cc1cc(C)n2nc(SCc3cc(=O)n4ccccc4n3)nc2n1,/,/,i,22,2,3
COc1cccc2sc(Nc3nc(-c4ccccn4)cs3)nc12,72*,-2,i,12,11,0
